Where two headings read alike, the source gives them in different places.
How the values were obtained:
[1] = system: PKA-induced nuclear export of MK5; experiment: PKA-induced nuclear export of EGFP-MK5 in PC12 cells; format: cell-based; settings: 10 μM forskolin, 30 min, no compound 11, untreated control 6%
How it was run: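 PC12 cells were grown in F-12K with 2 mM L-glutamine, 1.5 g/l sodium bicarbonate, 15% horse serum, 2.5% fetal calf serum, penicillin and streptomycin. They were transfected with EGFP-MK5 by nucleofection, then left untreated or pretreated with 20 μM test compound. Next came 10 μM forskolin for 30 min. Cells were fixed in 4% formaldehyde for 10 min and washed in PBS. Several hundred cells were scored by confocal microscopy for nuclear plus cytosolic EGFP-MK5.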

MK5 [2] = target: T1, MK5 (Homo sapiens, UniProt Q8IW41); experiment: MK5 kinase activity against PRAKtide substrate peptide; format: biochemical; settings: for inhibition of MK5 enzyme activity (in words): initial screening at 2 mM
T1 sequence (Q8IW41 1-473): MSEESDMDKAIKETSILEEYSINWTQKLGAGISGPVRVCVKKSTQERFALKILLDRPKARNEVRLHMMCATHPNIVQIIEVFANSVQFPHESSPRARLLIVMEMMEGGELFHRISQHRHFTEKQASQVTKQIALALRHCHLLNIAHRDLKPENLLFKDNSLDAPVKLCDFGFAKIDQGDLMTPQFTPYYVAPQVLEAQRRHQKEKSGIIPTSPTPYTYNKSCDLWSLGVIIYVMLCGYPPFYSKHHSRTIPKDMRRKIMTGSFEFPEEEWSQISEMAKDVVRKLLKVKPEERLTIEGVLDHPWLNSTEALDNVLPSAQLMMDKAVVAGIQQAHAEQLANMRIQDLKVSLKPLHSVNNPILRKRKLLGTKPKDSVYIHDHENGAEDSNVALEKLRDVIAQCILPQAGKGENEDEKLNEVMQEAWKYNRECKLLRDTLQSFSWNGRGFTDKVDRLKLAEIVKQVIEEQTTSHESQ

IKKβ = settings: 10 μM; cited from earlier work
PKA = PKA (Homo sapiens, UniProt P17612); settings: 10 μM; cited from earlier work
PHK = settings: 10 μM; cited from earlier work
MK5 [3] = target: T1, MK5; settings: read-out: IC50 MK5; cited from earlier work
smMLCK = settings: 10 μM; cited from earlier work
p70^S6K = settings: 10 μM; cited from earlier work
GSK3β = settings: 10 μM; cited from earlier work
ERK8 = settings: 10 μM; cited from earlier work
RSK2 = settings: 10 μM; cited from earlier work
p38δ = settings: 10 μM; cited from earlier work
Aurora B = settings: 10 μM; cited from earlier work
DYRK1A [4] = target: T2, DYRK1A (Homo sapiens, UniProt Q13627); settings: 10 μM; cited from earlier work
PDK1 [5] = target: T3, PDK1 (Homo sapiens, UniProt O15530); settings: 10 μM; cited from earlier work
T3 sequence (O15530 1-556): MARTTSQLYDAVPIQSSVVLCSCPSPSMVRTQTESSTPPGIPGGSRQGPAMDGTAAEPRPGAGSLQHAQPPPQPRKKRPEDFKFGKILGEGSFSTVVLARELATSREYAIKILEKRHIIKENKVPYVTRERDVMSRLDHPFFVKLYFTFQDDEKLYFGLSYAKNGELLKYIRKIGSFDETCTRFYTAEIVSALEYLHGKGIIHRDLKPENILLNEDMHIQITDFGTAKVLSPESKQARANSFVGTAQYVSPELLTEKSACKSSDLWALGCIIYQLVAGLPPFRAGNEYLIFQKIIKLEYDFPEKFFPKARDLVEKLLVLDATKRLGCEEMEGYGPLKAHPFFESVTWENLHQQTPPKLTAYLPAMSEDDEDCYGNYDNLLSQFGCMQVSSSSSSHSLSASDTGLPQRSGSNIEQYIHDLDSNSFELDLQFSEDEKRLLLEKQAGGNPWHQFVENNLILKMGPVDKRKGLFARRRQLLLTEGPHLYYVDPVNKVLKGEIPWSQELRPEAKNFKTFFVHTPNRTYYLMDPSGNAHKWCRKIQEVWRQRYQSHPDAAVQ

MSK1 = settings: 10 μM; cited from earlier work
PKB2 = settings: 10 μM; cited from earlier work
MK3 = MK3 (Homo sapiens, UniProt Q16644); settings: 10 μM; cited from earlier work
PLK1 = PLK1 (Homo sapiens, UniProt P53350); settings: 10 μM; cited from earlier work
ROCK-II = settings: 10 μM; cited from earlier work
DYRK1A [6] = target: T2, DYRK1A; settings: 10 μM; cited from earlier work; remark: listed apart in the source
PDK1 [7] = target: T3, PDK1; settings: 10 μM; cited from earlier work; remark: listed apart in the source
ERK2 = ERK2 (Homo sapiens, UniProt P28482); settings: 10 μM; cited from earlier work
MK5 [8] = target: T1, MK5; settings: read-out: IC50 MK5; cited from earlier work; remark: listed apart in the source

PLK1, sequence (P53350 whole entry): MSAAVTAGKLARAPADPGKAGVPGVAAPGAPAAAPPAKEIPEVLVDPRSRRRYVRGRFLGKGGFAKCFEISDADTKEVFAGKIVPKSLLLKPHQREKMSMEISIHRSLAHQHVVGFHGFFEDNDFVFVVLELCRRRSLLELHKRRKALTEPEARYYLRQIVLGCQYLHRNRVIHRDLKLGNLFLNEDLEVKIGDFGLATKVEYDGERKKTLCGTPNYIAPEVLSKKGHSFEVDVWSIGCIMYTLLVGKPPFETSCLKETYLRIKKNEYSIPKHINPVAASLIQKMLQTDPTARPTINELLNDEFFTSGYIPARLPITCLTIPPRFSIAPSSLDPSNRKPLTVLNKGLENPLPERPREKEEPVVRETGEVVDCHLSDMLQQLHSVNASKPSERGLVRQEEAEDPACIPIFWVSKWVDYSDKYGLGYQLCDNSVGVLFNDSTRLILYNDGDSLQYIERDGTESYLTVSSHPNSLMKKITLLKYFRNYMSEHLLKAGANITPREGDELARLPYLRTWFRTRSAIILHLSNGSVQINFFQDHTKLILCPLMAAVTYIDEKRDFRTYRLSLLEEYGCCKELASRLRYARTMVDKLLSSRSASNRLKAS
MK3, sequence (Q16644 whole entry, species assumed): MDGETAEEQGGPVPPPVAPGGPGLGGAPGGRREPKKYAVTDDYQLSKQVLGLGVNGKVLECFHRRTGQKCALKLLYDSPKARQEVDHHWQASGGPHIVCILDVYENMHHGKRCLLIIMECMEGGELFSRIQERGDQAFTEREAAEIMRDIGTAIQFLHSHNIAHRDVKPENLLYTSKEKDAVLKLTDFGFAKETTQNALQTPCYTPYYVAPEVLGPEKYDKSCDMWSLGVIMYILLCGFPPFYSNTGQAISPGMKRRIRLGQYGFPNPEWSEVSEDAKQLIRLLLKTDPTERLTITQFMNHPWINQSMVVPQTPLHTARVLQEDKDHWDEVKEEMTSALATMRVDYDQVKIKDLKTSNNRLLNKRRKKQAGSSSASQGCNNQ
ERK2, sequence (P28482 whole entry): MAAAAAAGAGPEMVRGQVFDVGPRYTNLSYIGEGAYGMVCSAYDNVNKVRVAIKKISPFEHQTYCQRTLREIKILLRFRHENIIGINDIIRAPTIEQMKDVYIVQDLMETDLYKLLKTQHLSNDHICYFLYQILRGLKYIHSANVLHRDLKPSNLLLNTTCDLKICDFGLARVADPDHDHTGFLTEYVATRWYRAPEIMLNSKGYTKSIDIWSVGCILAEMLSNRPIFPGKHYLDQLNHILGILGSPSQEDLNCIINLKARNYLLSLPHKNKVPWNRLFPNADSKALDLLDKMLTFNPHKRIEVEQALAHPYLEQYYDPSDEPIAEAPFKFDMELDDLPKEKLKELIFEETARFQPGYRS

Q: Which “cells displaying both nuclear and cytosolic EGFP-MK5” value [1] does the source give for `C=C[C@@]1(C)CC(=O)[C@]2(O)[C@@]3(C)[C@@H](O)CCC(C)(C)[C@@H]3[C@H](O)[C@H](OC(C)=O)[C@@]2(C)O1` [forskolin] here?
A: approximately 84%

Q: What about the “cells displaying both nuclear and cytosolic EGFP-MK5” value ([1]; listed as Forskolin) of the same compound?
A: 84%

Q: Which Ki (MK5 [2]) does the source give for `CCN1C[C@]2(COC)[C@H](O)C[C@H](OC)[C@]34C1[C@H]([C@H](OC)[C@H]23)[C@]1(O)[C@H]2[C@@H](O)[C@](O)(C[C@H]24)[C@@H](OC)[C@@H]1O` [Compound 8, aconine] here?
A: 301 µM

Q: What about the “IC50 MK5 (in words)” value (MK5 [2]; dose-response, PRAKtide substrate) of the same compound?
A: in the mM range

Q: What about the “inhibition of MK5 enzyme activity (in words)” value (MK5 [2]) of the same compound?
A: completely blocked

Q: And the “mode of inhibition against ATP” value (MK5 [2]; varying ATP concentrations, Lineweaver-Burk)?
A: ATP-competitive

Q: With `COc1ccc(C=CC(=O)c2c(O)cc(OC)cc2OC)cc1` [flavokavain A] as the compound, how does the “inhibition of IKKβ (in words, relative to MK5)” value (IKKβ) read?
A: more or to a similar extent

Q: And the “inhibition of PKA” value (PKA)?
A: 40–70%

Q: And the “inhibition of PHK” value (PHK)?
A: 40–70%

Q: What about the IC50 (MK5 [3]) of the same compound?
A: 10 µM

Q: What about the “inhibition of smMLCK” value (smMLCK) of the same compound?
A: 40–70%

Q: What about the “inhibition of p70^S6K” value (p70^S6K) of the same compound?
A: 40–70%

Q: What about the “inhibition of GSK3β” value (GSK3β) of the same compound?
A: 40–70%

Q: What about the “inhibition of ERK8” value (ERK8) of the same compound?
A: 40–70%

Q: And the “inhibition of RSK2” value (RSK2)?
A: 40–70%

Q: And the “inhibition of p38δ” value (p38δ)?
A: 40–70%

Q: What about the “inhibition of Aurora B (in words, relative to MK5)” value (Aurora B) of the same compound?
A: more or to a similar extent

Q: What about the “inhibition of DYRK1A (in words, relative to MK5)” value (DYRK1A [4]) of the same compound?
A: more or to a similar extent

Q: And the “inhibition of PDK1” value (PDK1 [5])?
A: 40–70%

Q: And the “inhibition of MSK1” value (MSK1)?
A: 40–70%

Q: What about the “inhibition of PKB2” value (PKB2) of the same compound?
A: 40–70%

Q: And the “inhibition of MK3 (in words, relative to MK5)” value (MK3)?
A: more or to a similar extent

Q: And the “inhibition of PLK1” value (PLK1)?
A: 40–70%

Q: For `CCN1C[C@]2(COC)[C@H](O)C[C@H](OC)[C@@]34[C@@H]5C[C@@]6(O)[C@H](OC(=O)c7ccccc7)[C@@H]5[C@@](OC(C)=O)([C@@H]([C@H](OC)[C@H]23)[C@@H]14)[C@@H](O)[C@@H]6OC` [Compound 6, aconitine], which “inhibition of MK5 enzyme activity (in words)” value (MK5 [2]) is on record?
A: completely blocked

Q: For `O=C(O[C@@H]1Cc2c(O)cc(O)cc2O[C@@H]1c1cc(O)c(O)c(O)c1)c1cc(O)c(O)c(O)c1` [EGCG, epigallocatechin gallate], which “inhibition of in vitro kinase activity of ROCK-II” value (ROCK-II) is on record?
A: ~ 90%

Q: And the “inhibition of in vitro kinase activity of DYRK1A” value (DYRK1A [6])?
A: ~ 90%

Q: And the “inhibition of in vitro kinase activity of PDK1” value (PDK1 [7])?
A: ~ 90%

Q: And the “inhibition of in vitro kinase activity of ERK2” value (ERK2)?
A: ~ 90%

Q: And the IC50 (MK5 [8])?
A: < 10 µM

— publication PMC3016492 (Cellular and Molecular Life Sciences: CMLS, 2010)
